# ChEMBL document CHEMBL4513216, “Probing the Open Global Health Chemical Diversity Library for Multistage-Active Starting Points for Next-Generation Antimalarials” (ACS Infect Dis, 2020)
# Assay: Toxicity liver stage against HepG2, at 10uM
# Type: cell-based
# Set-up: test concentration 10 uM, cell line HepG2-A16-CD81EGFP
# Conditions: human, HepG2-A16-CD81EGFP cells; read-out: INHIBITION
# Method in brief: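 Uninfected HepG2-A16-CD81EGFP cells, 3 × 10^3 per well, 1536-well, plated on prespotted compound at 10 μM final, parasite-free screening media added to match infected plates; puromycin 10 μM positive, DMSO 0.5% negative; run in parallel with 48 h PbLuc assay at 37 °C, 5% CO2; viability by CellTiter-Glo luminescence, normalized to controls.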
row,Structure (SMILES),cytotoxicity at 10 µM
1,Cc1cccc(-c2nc(C)nn2CN2CCN(S(C)(=O)=O)CC2)c1,0.729%
2,OC1(CNc2ccc(Br)cn2)CCC1,6.59%
3,CCc1ccc(CN2CCN(c3ccc(C#N)cc3)C(=O)C2)nc1,-1.32%
4,COCCN(Cc1ccsc1)C(=O)c1c(C)cc(C)[nH]c1=O,-2.42%
5,CCN(C1CCN(c2cccc(F)c2C(C)=O)CC1)S(C)(=O)=O,5.17%
6,CC(C)CCn1ccc(NC(=O)N2CCCC2CN2CCOCC2)n1 (configuration not stated),-2.16%
7,COc1ccc(S(=O)(=O)N2CCOC[C@H](Oc3cnccn3)C2)cc1,10.4%
8,CC(Cn1cccn1)NC(=O)N(C)Cc1ccc(Cl)s1 (configuration not stated),-11.9%
9,CC(NC(=O)CCCOc1ccccc1Cl)c1ccncc1 (configuration not stated),-13%
10,O=C(NCC(O)c1ccc(F)cc1F)c1cccc(F)c1 (configuration not stated),7.43%
11,CCCC(=O)N1CCN(Cc2cc(-c3ccncc3)nn2C)CC1,-27.1%
12,N#Cc1ccc(SCCOCCO)c(F)c1,0.513%
13,O=C(CCc1cscn1)NS(=O)(=O)c1ccc2c(c1)CCC2,-24.5%
14,CNC(=O)N1CCC(NC(=O)c2cnn(C)c2)CC1,-1.35%
15,CN(CC1(O)CCCN(Cc2cccc(F)c2F)C1=O)C1CCCCC1 (configuration not stated),-11.1%
16,CCN(C)S(=O)(=O)NCC1(c2cccc(Br)c2)CC1,10.7%
17,O=C(O)c1csc(S(=O)(=O)N2CCN(Cc3ccc(Cl)cc3)CC2)c1,4%
18,CCOc1ccc(Cl)c(C(=O)N2CCN(c3ccncc3)CC2)n1,-5.44%
19,N#Cc1cccn(CCOc2ccc(Cl)cc2)c1=O,18.6%
20,Cc1cc(C(=O)NC2CCC3(CCC(=O)N3C)CC2)no1 (configuration not stated),-0.361%
21,CCCc1nnc(NC(=O)NC(C)Cn2cccn2)s1 (configuration not stated),-4.05%
22,Cc1ccsc1-c1nccn1CCS(=O)(=O)N1CCCC1,-3.67%
23,CC(Cn1cccn1)NC(=O)NCc1ccnc(OC2CCCC2)c1 (configuration not stated),-4.59%

row,Structure (SMILES),cytotoxicity at 10 µM
1,Cc1cccc(OCCCN2CCC(N(C)Cc3noc(C)n3)C2)c1 (configuration not stated),-2.61%
2,Cc1ccc(N2CCCC3(COCCN(c4ncccn4)C3)C2)nn1 (configuration not stated),-131%
3,CCc1cnc(NCc2nc(CSC)no2)nc1,7.15%
4,c1cnc2c(c1)nc1n2[C@@H](CNC2CCOCC2)COC1,-4.8%
5,CCCc1nc(N2CCCN3CCC[C@H]3C2)c2cnn(C)c2n1,-129%
6,CCCc1cc(NCc2nc(COC)no2)n2nccc2n1,-0.916%
7,COc1ccc(C(=O)n2nc(C)c(C)c2C)cc1,6.06%
8,COCC1c2nnn(C)c2CCN1C(=O)c1ccc(OC)c(F)c1 (configuration not stated),-105%
9,Cc1ccc(CN(CCCn2ccnc2)Cc2cc(F)ccc2F)s1,-13.2%
10,COCCCNC(=O)CN(C)C(=O)c1cc(C)ccc1O,-6.81%
11,Cc1ccc(C(=O)NCc2ccccc2S(=O)(=O)N(C)CCO)cc1F,-3.04%
12,COc1ccc(CN2C[C@@H](F)[C@@H](OCc3nc4cnccc4[nH]3)C2)cn1,2.08%
13,Cn1cnc(S(=O)(=O)N2CCCc3cc(F)cc(F)c32)c1Cl,-0.767%
14,COCCNC(=O)NCc1ccc(-n2ccc(C(F)(F)F)n2)cc1,-7.29%
15,Cc1cc(C)n(CC2CCCN2C(=O)c2ccc3[nH]nnc3c2)n1 (configuration not stated),-13.1%
16,CC(NC(=O)c1ccc(=O)n(C)c1)c1ccccc1-n1cccn1 (configuration not stated),2.68%
17,CCN(c1ccc(C(=O)NCCN2CCOCC2)cc1)S(=O)(=O)CC,6.89%
18,CNC(=O)COc1c(C(C)=O)ccc(Cl)c1Cl,-0.769%
19,CC(c1ccccn1)N(C)Cc1ccc(-n2ccnc2)cc1 (configuration not stated),-0.452%
20,Cc1ccc(NC(=O)N2CCN(C(=O)CC3CCCC3)CC2)s1,4.36%
21,COc1c(CNCc2ccc(N(C)C)nc2)c(C(C)C)nn1C,-9.75%
22,Cc1ccc2c(c1)c(CNC(=O)C1CCN(CC(N)=O)CC1)nn2C,-3.17%
23,CC(C)Cn1cncc1CNC(=O)c1cccc(Cn2cccn2)c1,-3.12%

row,Structure (SMILES),cytotoxicity at 10 µM
1,COCCCN1CC2(CCCN(CCn3cc(Cl)cn3)C2)CCC1=O (configuration not stated),5.97%
2,CCC1CCC(NCCN2CCOCC2)CC1 (configuration not stated),3.62%
3,c1ccc(-c2nc(CN3CCCC3Cn3cncn3)no2)cc1 (configuration not stated),-7.22%
4,CCCN1CCC(Cc2noc(-c3cc4cccnc4nc3C)n2)CC1,-0.749%
5,CC(O)(CNc1ccc(Cl)c(C#N)n1)c1ccccc1 (configuration not stated),-9.06%
6,Cn1ccc2c(-c3cc(N)nc(N4CCOCC4)n3)ccnc21,-3.67%
7,N#CCCn1nc(C(F)(F)F)c2c1CCC2,-12%
8,CC1c2ncc(Cn3cccn3)n2CCN1Cc1cccnc1 (configuration not stated),6.49%
9,COc1c(C2CCCN2C(=O)c2csc(C3CC3)n2)c(C)nn1C (configuration not stated),4.53%
10,N#CCCN(C(=O)CN1CCCC1Cc1ccccc1)c1ccccc1 (configuration not stated),-20.7%
11,CCc1nc(C)c(C(=O)NCCNc2cnccn2)s1,-4.64%
12,Cc1ccccc1CN(C)C(=O)CN1CCOC(Cn2cccn2)C1 (configuration not stated),-5.1%
13,O=C(Cc1ccccn1)N1CCC2(CC1)[C@H](O)C[C@@H]2O,-2.34%
14,CCOc1cc(C(=O)N2CCCC(c3cc(C(N)=O)[nH]n3)C2)ccn1 (configuration not stated),-7.37%
15,Cc1ccccc1[C@@H]1CN(C(=O)c2ccc3[nH]nnc3c2)C[C@H]1C(=O)O,-7.21%
16,CCS(=O)(=O)N1CCCCC1c1nc(C)no1 (configuration not stated),7.03%
17,Cc1csc([C@H]2C[C@@H]3CCN(Cc4cc(C)on4)C[C@H]3O2)n1,-99.4%
18,NC(=O)C1CCN(C(=O)CCCc2nnc(-c3ccccc3)o2)C1 (configuration not stated),-19.8%
19,CC1(C)[C@H](Cc2cc(CN3CCCCC3)on2)C[C@@H]1NS(C)(=O)=O,1.12%
20,C=CNC(=O)c1nnc2ccc(N3CCOCC3)cc2n1,8.85%
21,Cc1cc(C)n(CC2CCCN2Cc2c(C)noc2C)n1 (configuration not stated),-4.08%
22,CN(C)C(=O)N1CCCC(C(=O)N(C)Cc2cnc(N)nc2)C1 (configuration not stated),-2.81%
23,CCN(c1ccc(C(=O)NCCCN2CCCC2)cc1)S(=O)(=O)CC,-3.29%

row,Structure (SMILES),cytotoxicity at 10 µM
1,CC(Cn1cccn1)n1cnc2cccc(F)c2c1=O (configuration not stated),-0.288%
2,C/C(=C\c1ccco1)CN(C)C(C)c1ccccn1 (configuration not stated),-3.49%
3,CC(C)NC(=O)NC[C@H]1OC[C@@H](NCc2cccs2)[C@@H]1O,-1.48%
4,Cc1c(NC(=O)NC2CCCC2)cccc1C(=O)N1CCSCC1,11.8%
5,Fc1ccc(CN2C[C@@H]3OCCN(CCN4CCCC4)[C@@H]3C2)cc1,-3.58%
6,Cn1cc(CC(=O)N2CCCC(n3cncn3)C2)cn1 (configuration not stated),-3.54%
7,Cc1cnn(CCC(=O)N2CCCC(c3cc(C(N)=O)[nH]n3)C2)c1 (configuration not stated),-7.32%
8,Cc1cc(NC(=O)CN2CCCC2c2noc(C)n2)n(C)n1 (configuration not stated),-2.3%
9,CCOCC(=O)NC(C)Cc1ccccc1Br (configuration not stated),-11%
10,CC(c1cccs1)N(C)C(=O)c1cc(CN(C)Cc2ccccc2)on1 (configuration not stated),5.44%
11,O=C(CCc1ccccc1)NCC(O)c1c(F)cccc1F (configuration not stated),-0.558%
12,CCc1ccc(CNC(=O)Nc2cc(C)on2)s1,-11.6%
13,O=C(COC1CCCC1)N1C[C@@H]2CN(Cc3ccoc3)CCO[C@@H]2C1,4.65%
14,CCNC(=O)[C@@H]1C[C@H](N)CN1Cc1ccc(-c2ccccc2C#N)o1,-38.2%
15,Cn1cc(N2CCC3(CCN(C(=O)[C@H]4CCCO4)C3)C2=O)cn1 (some centres not stated),0.893%
16,Cc1cnc(N2CCCC3(CCCN(C)C3)C2)nc1 (configuration not stated),-11.8%
17,CCc1cnc(CN(C(C)=O)C2CCN(CCc3ccncc3)C2)o1 (configuration not stated),-5.95%
18,CC(NC(=O)c1ccc(C#N)cn1)C1(N2CCOCC2)CCCC1 (configuration not stated),2.54%
19,Cc1n[nH]c(C2CN(C(=O)c3csnn3)CCO2)n1 (configuration not stated),2.74%
20,O=C1CNc2ncnc(NCc3cccs3)c2N1,2.99%
21,CN(Cc1ccco1)C(=O)CN1CCCC1Cn1cccn1 (configuration not stated),1.55%
22,COc1c(C2CCCN2C(=O)c2ccc(Cl)o2)c(C)nn1C (configuration not stated),-10.4%
23,COCc1cn(C[C@H]2C[C@@H]3CCN2C[C@@H]3C(=O)N2CCOCC2)nn1,4.45%

row,Structure (SMILES),cytotoxicity at 10 µM
1,CCN1CC(NC(=O)Nc2nc(C)n(C(C)C)n2)CC1=O (configuration not stated),-5.58%
2,CC(C)N1CCCC(CNC(=O)Cc2csc(-c3cccnc3)n2)C1 (configuration not stated),-51.5%
3,CC(C)(C)c1c[nH]c([C@@H]2COCCN2C2CCCCC2)n1,-1.6%
4,Cc1noc(C)c1-c1cccc(C2CCN(S(=O)(=O)N(C)C)CC2)n1,8.18%
5,Nc1nccc(C2CN(Cc3ccc(-c4ccccc4C(=O)O)o3)C2)n1,5%
6,CS(=O)(=O)NCC1CCCCN1C(=O)Nc1cccnc1N1CCCC1 (configuration not stated),-3.45%
7,Cc1cc(CN2CCC(CNC(=O)c3ccc4[nH]cnc4c3)C2)[nH]n1 (configuration not stated),-145%
8,CCc1nsc(NC2CCCn3nc(CC)nc32)n1 (configuration not stated),16.2%
9,O=C(c1ccc2[nH]cnc2c1)N1CCC(COc2ccccn2)CC1,-2.91%
10,CCCc1cncnc1N1CCC2(CCC(=O)N(C3CCCC3)C2)CC1,2.61%
11,CN(Cc1cn2c(n1)CN(C(N)=O)CC2)Cc1ccco1,-5.67%
12,CCc1ncc2c(n1)CN(Cc1nc(-c3ccccn3)no1)CC2,-20.9%
13,Cc1cccc(S(=O)(=O)N2C[C@@H]3C[C@H](C(=O)N(C)C)[C@H](C2)O3)c1,-5.18%
14,CCN1CCN(C)C(=O)C12CCN(Cc1cccc(C)c1)CC2,-2.95%
15,O=C(NCCc1ccccc1)NCC(O)c1cccc(F)c1 (configuration not stated),-7.24%
16,CC(C(=O)NCC(F)(F)F)N1CCC(N2CCN(C)C2=O)CC1 (configuration not stated),5.11%
17,Cc1noc(O)c1Cc1ccc2ccccc2c1,-8.94%
18,Cc1cc(C2CCCN2C(=O)c2cc3c(s2)CCC3)on1 (configuration not stated),-13.4%
19,CC(CN1CCOCC1)NC(=O)NCc1cccs1 (configuration not stated),-15.9%
20,Cc1nn(C)c(C)c1C1CCCN1c1ncnc2c1CCC2 (configuration not stated),13.1%
